Compound activity (PubChem BioAssay)
Sampled rows, rich in hits. Any-hit rate of the full collection: about 1.5%.
T cell modulator: modulators of CD8 T cell-vesicle binding, primary screen, mouse 2C CD8+ T cells, flow cytometry; 2C CD8+ T cell-vesicle binding; active compounds read low; response (vesicle binding), % at 7 µM; 330,000 compounds, 0.068% hits;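 active means response, share of CD8 T cells binding vesicles, and their 90th percentile fluorescence all below set limits, cut at about 80% in these data, passing the limit was not always enough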;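 further: values below 100% mean blocked vesicle binding to the CD8+ T cells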
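Material: 2C TCR transgenic mouse naive CD8+ T cells, MACS-purified. Also added: QL9-charged Drosophila Ld/ICAM-1/B7-1 vesicles. Timing: binding 1.5 h at 37 °C. Measured by: high-throughput flow cytometry with anti-B7-1 and anti-CD8 staining. Read-out: percent CD8+ FL2 mean versus row control. Controls: Unloaded micro-vesicles (low), QL9 vesicles with 0.7% DMSO (high).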
VLA-4 inh: inhibition in human VLA-4 binding assay, primary screen, VLA-4 allosteric modulator project, MLPCN library, flow cytometry, VLA-4 expressing cells. 330,000 compounds, 0.2% hits. inhibition, % (about 7 µM as worked out from the volumes in the protocol). Integrin alpha-4 (Homo sapiens), P13612. AID 2557, 2010. ligand binding flow cytometry; in the data active means inhibition above about 50%
CHT PAM: CHT positive allosteric modulators, primary screen, cell-based, membrane potential dye, choline EC20 | High affinity choline transporter 1 (Homo sapiens), Q9GZV3 | CHT-expressing cells; active compounds read high; LV-AA mutant CHT in HEK293 cells | B-score at 10 µM | 310,000 compounds, 0.49% hits | AID 488977, 2010;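 active means initial fluorescence not abnormally high and integrated response B-score, plate-corrected, over 3 SD above library mean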
Target sequence (Q9GZV3 whole entry, looked up): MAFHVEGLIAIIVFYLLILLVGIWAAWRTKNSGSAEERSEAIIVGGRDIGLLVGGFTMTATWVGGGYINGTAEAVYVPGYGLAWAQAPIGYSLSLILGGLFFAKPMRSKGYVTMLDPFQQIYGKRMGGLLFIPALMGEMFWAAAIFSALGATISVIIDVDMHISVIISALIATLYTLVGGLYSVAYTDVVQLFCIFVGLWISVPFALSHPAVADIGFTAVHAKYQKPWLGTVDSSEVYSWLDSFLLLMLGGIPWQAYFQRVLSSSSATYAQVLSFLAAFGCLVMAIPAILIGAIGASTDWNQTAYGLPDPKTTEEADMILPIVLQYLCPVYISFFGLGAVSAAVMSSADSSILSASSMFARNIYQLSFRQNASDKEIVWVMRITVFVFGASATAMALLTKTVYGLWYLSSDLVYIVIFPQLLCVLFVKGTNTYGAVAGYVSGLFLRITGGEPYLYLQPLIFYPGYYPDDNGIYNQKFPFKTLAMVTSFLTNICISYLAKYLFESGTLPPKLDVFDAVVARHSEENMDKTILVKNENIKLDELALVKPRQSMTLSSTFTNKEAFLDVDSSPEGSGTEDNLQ
CHT inh: inhibitors of human choline transporter CHT. High affinity choline transporter 1 (Homo sapiens), Q9GZV3. CHT-expressing cells, membrane potential dye, choline response; active compounds read low. B-score at 10 µM. 310,000 compounds, 0.86% hits;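 active means B-score over 3 SD under the library average, and starting fluorescence ratio not unusually high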;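 further: choline stimulus applied at its EC90 after an EC20 pre-addition; B-score computed on integrated fluorescence ratio after choline addition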
CHT inh conf: CHT inhibitors, confirmation, cell-based, membrane potential dye, duplicate; shares compounds with CHT inh; CHT-expressing cells, choline membrane potential dye; LV-to-AA substituted CHT, HEK293 cells; CHT activity remaining % of control (active compounds read low), % at 10 µM; 2,400 compounds, 70% hits;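 active means choline transporter activity left, mean of duplicates at 10 µM, below buffer-only control mean minus 3 SD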;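 further: depolarization triggered by choline at its EC90 following an EC20 pre-addition; 0% = hemicholinium-3 full block and 100% = buffer-only control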
HEK293 CHT ctr: membrane potential effects in parental HEK293, counter-screen for CHT inhibitor project, cell-based, membrane potential dye; membrane potential ratio readout (active if shifted either direction beyond buffer ±3SD; no single direction) at 10 µM; choline response; active = decrease or increase beyond buffer ±3SD; shares compounds with CHT inh; AID 493222, 2011; 2,400 compounds, 4% hits;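 further: parental cells lack the transporter so any hit is non-specific; ratio is peak minus trough fluorescence over baseline after EC90 choline challenge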
Numbers without * were called inactive; i = inactive; nt = no result shown.

SMILES	T cell modulator	VLA-4 inh	CHT PAM	CHT inh	CHT inh conf	HEK293 CHT ctr
Cc1ccsc1C(=O)NCCc1ccc(S(N)(=O)=O)cc1	243.1	3.4	i	i	nt	nt
O=S1(=O)CCN2C=Nc3sc4c(c3C2=N1)CCCC4	418.8	-4.4	i	i	nt	nt
Cc1ccc(C(=O)c2c3ccc(C(F)(F)F)cc3[n+]([O-])n2CCCN)cc1	228.0	-2.3	i	-5.87*	39.7%*	2.6*
CCOC(=O)C1=C(N)OC2=C(C(=O)CC(C)(C)C2)C1c1ccc(C)s1 (centres undefined)	321.2	19.2	i	i	nt	nt
O=C(Oc1ccccc1C(=O)N1CCOCC1)c1ccc(F)cc1	218.8	16.2	i	-8.19*	i	i
O=C(c1ccc2c3n(nc2c1)-c1ccccc1CO3)N1CCOCC1	486.3	3.3	i	i	nt	nt
CCN(Cc1ccncc1)C(=O)c1cc(COc2ccc(F)cc2Cl)on1	345.1	5.9	i	-5.7*	48.9%*	i
CCC(=O)NC(Nc1sc2c(c1C(=O)OC)CCCC2)(C(F)(F)F)C(F)(F)F	140.6	-6.1	i	i	nt	nt
CCN(Cc1nc2ccccc2c(=O)[nH]1)C(=O)c1cccc(S(=O)(=O)N2CCc3ccccc32)c1	524.5	-9.5	nt	nt	nt	nt
Cc1ccc[n+](CC(=O)c2ccc(-c3ccccc3)cc2)c1	375.9	19.6	i	-10.9*	i	i
CCc1ccccc1NC(=O)c1ccc(CN2CCC(Cc3ccccc3)CC2)cc1	206.6	-9.8	i	-9.57*	48.3%*	i
CC1(C)c2[nH]c3ccccc3c2C[C@@H]2C(=O)N(Cc3ccccc3)C(=O)N21	nt	nt	i	-6.19*	57.4%*	i
CCOc1ccccc1NC(=O)NCc1cccnc1	411.5	0.5	i	i	nt	nt
Cc1cc(C)nc(SCc2cc(=O)c(OC(=O)c3ccc(Br)o3)co2)n1	197.2	-1.7	i	-8.23*	13.6%*	i
CCOC(=O)c1c(NC(=O)C2C3C=CC(C3)C2C(=O)O)sc2c1CCC(CC)C2 (centres undefined)	266.7	12.2	i	-4.98*	26.6%*	i
O=C(Nc1cccc(Cl)c1)c1ccccc1NC(=O)C1CCCCC1C(=O)O (centres undefined)	249.0	-5.3	i	i	nt	nt
FC(F)(F)c1ccccc1/C=N/n1c(COc2ccccc2)n[nH]c1=S	572.2	5.2	i	i	nt	nt
O=[N+]([O-])c1ccc(O)c(C=Nc2ccc3c(c2)OCCO3)c1	247.4	2.9	i	i	nt	nt
CCOC(=O)C1CCN(Cc2c(O)c3ccccc3oc2=O)CC1	157.0	-2.4	i	-5.9*	65.1%*	i
Cc1ccccc1NS(=O)(=O)c1cc(S(C)(=O)=O)ccc1Cl	371.8	26.2	i	i	nt	nt
Cc1cc(C)nc(N2CCC(C(=O)NCc3cccs3)CC2)n1	403.8	4.1	i	-8.3*	i	i
COc1cc([N+](=O)[O-])ccc1-c1ccc(/C=N\n2cnnc2)o1	129.8	-33.7	i	i	nt	nt
COc1ccc(CN2CCN(C3CCC3)CC2CCO)c(C)c1C (centres undefined)	334.7	6.8	i	i	nt	nt
COc1ccc(NC(=O)CN(C)C(=O)c2cn(-c3ccccc3)nc2-c2cccnc2)cc1	713.5	-2.9	i	i	nt	nt
COC(=O)c1sccc1NC(=O)C1CCCCC1C(=O)O (centres undefined)	186.4	5.5	i	i	nt	nt
SMILES	T cell modulator	VLA-4 inh	CHT PAM	CHT inh	CHT inh conf	HEK293 CHT ctr
COc1ccccc1NC(=O)CSc1nncs1	356.8	5.8	nt	nt	nt	nt
CC(NC(=O)Cn1nc(-c2ccccc2)c2ccccc2c1=O)c1ccccc1 (centres undefined)	338.8	7.4	i	-5.19*	68.9%*	i
CN(CC(=O)Nc1ccc(N2CCOCC2)cc1)CC(=O)Nc1ccc(C(F)(F)F)cc1	226.2	-3.8	i	i	nt	nt
Cc1nn2c(N3CCN(C)CC3)c3c(nc2c1-c1ccccc1)CCCC3	241.2	-12.3	i	-9.6*	31.7%*	i
CC(=O)Nc1ccc(Oc2ncccn2)c(Cl)c1	165.3	-12.9	i	-5.63*	i	i
CCOC(=O)c1ccc(Nc2sc(C(=O)c3cccc([N+](=O)[O-])c3)c(N)c2C#N)cc1	149.7	2.1	i	i	nt	nt
N#C/C(=C(/O)c1ccccc1F)c1nc2cc(C(F)(F)F)ccc2s1	584.1	-0.8	i	-5.55*	48.1%*	i
O=C(Nc1ccc(S(=O)(=O)Nc2cnc3ccccc3n2)cc1)c1ccc(Cl)c([N+](=O)[O-])c1	209.3	1.7	i	-6.1*	59.6%*	i
COc1ccccc1NC(=O)C1CCCN(c2nc(C)cc(C)n2)C1 (centres undefined)	577.8	5.2	i	-5.73*	i	i
O=C(CCNC(=O)c1ccccc1Cl)Nc1cccc(S(=O)(=O)N2CCCC2)c1	627.8	14.2	nt	nt	nt	nt
CCc1ccc(N=c2c([N+](=O)[O-])nn(-c3ccc4c(c3)OCCO4)n2O)cc1	172.0	4.1	i	-6.29*	68.8%*	i
CCCN(CC(=O)Nc1ccc(F)c(F)c1F)C(=O)Cn1c(=O)cnc2ccccc21	485.1	-5.2	i	-11.5*	8.6%*	i
COc1ccc2cc(C(=O)N3CCc4ccccc43)[nH]c2c1	438.5	-4.9	i	i	nt	nt
Cc1ccc(-n2nc(C(=O)N3CCOCC3)cc2-c2ccc(Cl)cc2)cc1	200.1	-10.0	i	i	nt	nt
COc1cc(O)c(C(CC(=O)N2CCN(c3ccccc3)CC2)c2ccc(N(C)C)cc2)c(OC)c1 (centres undefined)	158.9	13.2	i	-10.5*	i	i
COc1ccc(Cn2c(=O)c3[nH]cnc3n(-c3ccccc3C)c2=O)cc1	758.7	6.2	i	-5.45*	56.0%*	i
COc1ccc(OCC(=O)N2CCCC(CO)(CCOc3ccccc3)C2)cc1 (centres undefined)	214.5	15.2	i	i	nt	nt
CC1CCCN(CCCNC(=O)c2ccc3c(c2)N(Cc2ccccc2F)C(=O)c2ccccc2S3(=O)=O)C1 (centres undefined)	444.1	0.0	i	-7.12*	34.6%*	i
